Reference: publication PMC6345172 (Cancer letters, 2018)

Key:
[1] = tested on: AGS cells; assay: MTT cell proliferation assay, AGS; assay type: cell-based; details: Homo sapiens, 72 h, read-out: IC50 on AGS cells
How it was run: (§1)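 Cells seeded overnight in 96-well plates, then exposed to a range of test compound concentrations for 72 h. MTT added for 2 h, medium removed, formazan dissolved in DMSO, and OD570 read. Viability normalized to untreated cells from the same experiment. IC50 calculated from concentration–response data. MTT run in triplicate; means ± SEM of three experiments.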

[2] = tested on: MKN45 cells; assay: MTT cell proliferation assay, MKN45; assay type: cell-based; details: Homo sapiens, MKN-45, 72 h, read-out: IC50 on MKN45 cells
How it was run: as §1

## COc1ccc(CCCOC(Cn2ccnc2)c2ccc(OC)cc2)cc1 (centres unmarked) [SKF96365]
[1]
  IC50: 27.8 ± 1.1 µM
[2]
  IC50: 13.7 ± 0.8 µM
